Rows were chosen to be rich in hits. Some 3% of all compounds tested hit in one or more screens of this group.
Wnt bcat act – Wnt/beta-catenin pathway activation; Wnt/beta-catenin reporter cell assay, activator, plate reader; activation, % at 9.35 µM; AID 743398; actives 1.2% (n = 300,000); in the data active = activation above about 30%, passing the limit was not always enough;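 note: 0% = neutral control wells and 100% = positive control wells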
esBAF inh – inhibitors of esBAF chromatin remodeling in mouse ES cells; Bmi1-luciferase knock-in reporter, 24 h; 100% = twice the neutral-well signal; actives 2% (n = 350,000); reporter increase, % at 12.5 µM; AID 602393; in the data active = activation above about 40%;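 note: 0% = median of the plate's neutral control wells and 100% = double that signal; a rise in the Bmi1 reporter signal indicates esBAF inhibition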
NSD2 HMT inh – inhibitors of human histone methyltransferase NSD2 | O96028 | NSD2 peptide methylation, AlphaScreen, 120 min | inhibition, % at 12.5 µM | actives 0.54% (n = 310,000); in the data active = inhibition above about 50%
CASP6 VEID inh – inhibitors of human caspase-6. P55212. purified caspase-6, Z-VEID-R110 cleavage fluorescence. inhibition, % at 12.5 µM. actives 0.53% (n = 350,000). AID 686996;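 active = mean inhibition across replicates at least about 35%, with every replicate also reaching that limit, limit read from the data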;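 note: 0% = median of neutral control wells and 100% = no fluorescence left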
Target sequence (P55212 24-179 limits assumed): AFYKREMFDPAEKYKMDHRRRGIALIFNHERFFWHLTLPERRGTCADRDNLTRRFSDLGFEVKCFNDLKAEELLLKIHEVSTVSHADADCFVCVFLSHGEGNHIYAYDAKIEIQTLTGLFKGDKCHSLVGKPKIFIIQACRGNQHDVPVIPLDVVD
Target sequence (P55212 194-293 limits assumed): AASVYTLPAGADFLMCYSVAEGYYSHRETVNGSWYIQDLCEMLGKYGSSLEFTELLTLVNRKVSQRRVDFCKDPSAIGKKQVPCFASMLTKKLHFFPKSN
MITF TRPM1 HTS – increases MITF-driven TRPM1 promoter luciferase signal | SK-MEL-5 TRPM1-promoter luciferase, 24 h; % of positive control, neutral wells = 0 | actives 0.75% (n = 300,000) | activation, % at 12.5 µM;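 active = mean activation of at least 80% with every replicate also reaching 80%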;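 note: 0% = neutral control wells and 100% = parthenolide positive control wells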
XiGFP reactiv – X-chromosome reactivation activator; XiGFP mouse fibroblasts, % GFP-positive cells imaging, 3 d; cells co-treated with 5-aza-dC sensitizer; scaled so ellipticine positive control = 100%; AID 743238; activation, % at 7.58 µM; actives 0.055% (n = 360,000);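 active = mean normalized replicate activation at least 10% and every replicate at or above 10%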;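 note: 0% = median of on-plate neutral control wells and 100% = ellipticine 6 µM median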
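System: SV40-immortalized XiGFP fibroblast cells, line 68-5-11 / Incubation: 3-day compound exposure, then 15 min fixation at room temperature / Compound: single concentration per compound, delivered by pin transfer / Buffer or medium: DMEM plus 5-aza-dC sensitizer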
* marks the source's active call; other numbers are inactive results.

`COc1ccc(N/C=C\C(=O)c2ccc(C)cc2)cc1OC` gave Wnt bcat act 6, esBAF inh 52*, NSD2 HMT inh 0, CASP6 VEID inh 2, MITF TRPM1 HTS 57 and XiGFP reactiv 0.
For O=C(NCCC1=CCCCC1)c1ccc2c(=O)n3c(nc2c1)CCCCC3 the results were Wnt bcat act -2, esBAF inh 43*, CASP6 VEID inh -2, MITF TRPM1 HTS 53 and XiGFP reactiv 0.
Screening CN1CCN(C(=O)C[C@H]2C[C@H]3c4cc(NC(=O)c5ccc6c(c5)OCO6)ccc4O[C@H]3[C@H](CO)O2)CC1 returned esBAF inh 9, CASP6 VEID inh 2 and XiGFP reactiv 0.
Screening COc1cc(OC)c(C(=O)Nc2ccc3ccccc3c2)cc1OC returned esBAF inh 54* and MITF TRPM1 HTS 72.
COc1ccc(-c2nn(-c3ccccc3)cc2C(=O)Nc2cccc(C(=O)O)c2)cc1[N+](=O)[O-] was read as Wnt bcat act 0, esBAF inh 4, NSD2 HMT inh 1, CASP6 VEID inh 67*, MITF TRPM1 HTS 2 and XiGFP reactiv 0.
COc1cc(OC)cc(-c2noc(-c3csc([C@@H]4C[C@H](O)[C@@H](CO)O4)n3)n2)c1 was read as Wnt bcat act -3, esBAF inh 48*, NSD2 HMT inh 1, CASP6 VEID inh 1 and XiGFP reactiv 0.
For CC(C)CC#Cc1ccc2c(c1)O[C@H](CN(C)C(=O)c1cnccn1)[C@H](C)CN([C@H](C)CO)S2(=O)=O the results were esBAF inh 1, CASP6 VEID inh 5 and XiGFP reactiv 0.
Screening CCCC#Cc1ccc2c(c1)O[C@H](CN(C)C)[C@@H](C)CN([C@H](C)CO)S2(=O)=O returned esBAF inh 0, CASP6 VEID inh -1 and XiGFP reactiv -1.
`CC(=O)Nc1sc(N/N=C/c2ccc(O)cc2)nc1-c1ccc(C)cc1` gave Wnt bcat act 10, NSD2 HMT inh 3, CASP6 VEID inh 2, MITF TRPM1 HTS -1 and XiGFP reactiv 0.
COc1ccc(CNC(=O)c2c(C)nc3ccccn23)cc1 was read as Wnt bcat act 7, esBAF inh -3, NSD2 HMT inh -2 and MITF TRPM1 HTS 0.
Cc1c(C(=O)Nc2ccc3c(c2)CCC3)cccc1[N+](=O)[O-] was read as Wnt bcat act 15, esBAF inh 82*, NSD2 HMT inh -1, CASP6 VEID inh 0, MITF TRPM1 HTS 92* and XiGFP reactiv 0.
`CCC(=O)N[C@@H]1C=C[C@@H](CC(=O)NCCN2CCCCC2)O[C@@H]1CO` gave esBAF inh -1, CASP6 VEID inh 4 and XiGFP reactiv 0.
Screening COCCn1c(C)cc(C(=O)CSc2cc(C)c3ccccc3n2)c1C returned esBAF inh 7, NSD2 HMT inh 0 and MITF TRPM1 HTS 15.
For Cc1ccc(S/C=C\C(=O)c2ccccc2)cc1 the results were Wnt bcat act 56*, CASP6 VEID inh 1 and MITF TRPM1 HTS -4.
COc1cc(O)c2c(=O)cc(-c3ccccc3)oc2c1 was read as Wnt bcat act 23, esBAF inh 50*, CASP6 VEID inh -1 and MITF TRPM1 HTS 95*.
Screening O=C(/C=C/C=C/c1ccc2c(c1)OCO2)N1CCCCC1 returned Wnt bcat act 1, esBAF inh 51*, CASP6 VEID inh 2 and MITF TRPM1 HTS 98*.
O=C(Nc1ccccc1)Nc1ccc2c(c1)[C@H]1C[C@H](CC(=O)N3CCCCC3)O[C@@H](CO)[C@H]1O2 was read as esBAF inh -7, CASP6 VEID inh 2 and XiGFP reactiv 0.
For COc1ccccc1NC(=O)N[C@H]1C=C[C@@H](CC(=O)N[C@H](C)c2ccccc2)O[C@H]1CO the results were esBAF inh 0, CASP6 VEID inh 2 and XiGFP reactiv 0.
O=C(C[C@@H]1CC[C@H](NC(=O)CN2CCOCC2)[C@H](CO)O1)NCc1cccc(F)c1 was read as esBAF inh 0, CASP6 VEID inh 3 and XiGFP reactiv 0.
`CC(=O)Nc1ccc(NC(=O)COC(=O)c2ccc([N+](=O)[O-])o2)cc1` gave Wnt bcat act 2, esBAF inh -7, NSD2 HMT inh 2, CASP6 VEID inh 54*, MITF TRPM1 HTS -4 and XiGFP reactiv 0.

High-throughput results: PubChem BioAssay, Broad Institute
